What is called half-life is the time needed for the level to fall by half in the phase considered. Usually LD50 stands for the dose expected to kill half of the subjects tested. High values mean lower toxicity, low ones greater toxicity. For orientation: Tmax means the time at which the peak concentration occurs. As usually defined, the IC50 is the point on the concentration scale where inhibition reaches its midpoint. In general, EC50 refers to the midpoint of the concentration-response curve. As usually defined, the Cmax is the highest concentration seen after dosing.

The source made the active and inactive calls.

For data set [1], the system named is C6. Put plainly: Antiinflammatory activity against LPS-induced rat C6 cells assessed as decrease in GFAP protein expression at 20 uM after 24 hrs by DAPI staining based confocal laser microscopic method. Type of data set: functional, cell-based. In outline: (§1)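 Cells on glass slides with compound at 20 μM final for 24 h: C6 with LPS 10 μg/mL stained for GFAP, BV2 with LPS 1 μg/mL stained for Iba-1. Fixed in 4% paraformaldehyde, blocked in 1% BSA/0.3% Triton X-100, primary antibody 1:100 overnight at 4 °C, secondary 1:200, DAPI mount, confocal imaging. Intensity given as % of LPS group, n = 3.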

The next data set is filed under the species Homo sapiens. Put plainly: Selectivity index, ratio of IC50 for inhibition of human COX1 to IC50 for inhibition of human COX2.
Data set [2] is described as follows: Half life in Sprague-Dawley rat at 50 mg/kg, ip up to 24 hrs by LC-MS analysis. The class given is ADME, organism-based. The following applies: in vivo. In outline: (§2)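 Male Sprague-Dawley rats, six per group, single 50 mg/kg intraperitoneal dose; parameters derived by non-compartmental analysis using the linear trapezoidal method; mean ± SD, n = 6.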
Data set [3] concerns Mus musculus. The data set is described as follows: Antiinflammatory activity against LPS-induced hippocampal neuroinflammatory Kunming mouse model assessed as reduction in GFAP level in hippocampus at 50 mg/kg, ip administered bid for 6 days by DAPI staining based microscopic method. The class given is functional, organism-based. The following applies: time 6.0 day.
Data set [4] is described as follows: Toxicity in po dose Kunming mouse after 14 days. The class given is organism-based. The settings on record: in vivo, time 14 day. The gist of the method:
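Acute toxicity followed OECD guidelines in ten mice (five male, five female). A single oral dose of 1000 mg/kg was given, with a vehicle control group. Behaviour was observed over 14 days. Mice were then sacrificed for gross and H&E histological examination of heart, liver, kidney and stomach.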

A short description of data set [5]: Toxicity in Kunming mouse assessed as behavioral changes at 1000 mg/kg, po up to 14 days. Type of data set: organism-based. The following applies: in vivo, 336 h, time <=14 day. In outline: (§3)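 Mice, five male and five female, given a single oral dose of 1000 mg/kg and observed for behaviour for 14 days. Heart, liver, kidney and stomach then examined grossly and after H&E staining, compared with vehicle controls.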

Data set [6] is described as follows: Toxicity in Kunming mouse assessed as changes in liver at 1000 mg/kg, po after 14 days. Type of data set: organism-based. The following applies: in vivo, 336 h, time 14 day. The gist of the method: as §3
In data set [7] the test system is BV-2. The data set is described as follows: Antiinflammatory activity against LPS-induced mouse BV-2 cells assessed as decrease in iba-1 protein expression at 20 uM after 24 hrs by DAPI staining based confocal laser microscopic method. The class given is functional, cell-based. The gist of the method:
as §1

The nature of data set [8]: Tmax in Sprague-Dawley rat at 50 mg/kg, ip up to 24 hrs by LC-MS analysis. The class given is ADME, organism-based. The following applies: in vivo. The gist of the method: as §2
The target of data set [9] is T1, Prostaglandin G/H synthase 2 (Mus musculus) (UniProt Q05769).
T1 sequence (whole entry): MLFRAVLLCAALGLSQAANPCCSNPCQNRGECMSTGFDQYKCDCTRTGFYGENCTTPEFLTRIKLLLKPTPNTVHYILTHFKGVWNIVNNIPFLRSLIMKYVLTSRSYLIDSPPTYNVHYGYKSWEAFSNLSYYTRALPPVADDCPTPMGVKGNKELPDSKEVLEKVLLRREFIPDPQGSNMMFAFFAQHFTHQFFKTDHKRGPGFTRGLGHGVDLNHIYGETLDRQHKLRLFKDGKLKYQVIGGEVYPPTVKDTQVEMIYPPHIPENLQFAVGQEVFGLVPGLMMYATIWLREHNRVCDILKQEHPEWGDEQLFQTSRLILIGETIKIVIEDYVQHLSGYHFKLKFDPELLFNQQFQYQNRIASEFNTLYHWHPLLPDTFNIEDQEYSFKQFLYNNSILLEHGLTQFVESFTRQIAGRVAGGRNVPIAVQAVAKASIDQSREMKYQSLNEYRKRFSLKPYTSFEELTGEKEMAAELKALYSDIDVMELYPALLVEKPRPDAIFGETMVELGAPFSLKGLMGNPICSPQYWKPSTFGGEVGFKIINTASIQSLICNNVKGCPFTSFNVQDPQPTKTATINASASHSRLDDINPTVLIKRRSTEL
The data set is described as follows: Inhibition of COX2 in LPS-induced mouse BV-2 cells assessed as reduction in PGE2 production after 24 hrs by ELISA. Type of data set: cell-based. The gist of the method: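 BV2 cells at 5×10^5 cells/mL stimulated with LPS 1 μg/mL; compound at 10, 20 or 40 μM final for 24 h, DMSO in blanks. Supernatant TNF-α and IL-10 measured by sandwich ELISA and PGE2 by competitive ELISA, OD at 450 nm; at least three independent experiments.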
(In general: In an ELISA, binding on a coated surface is turned into a signal by an enzyme label.)

The subject of data set [10] is C6. The data set is described as follows: Inhibition of LPS-induced TNFalpha production in rat C6 cells after 24 hrs by ELISA. The following applies: dose 10-40 µM. Type of data set: functional, cell-based. In outline:
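C6 cells at 5×10^5 cells/mL stimulated with LPS 10 μg/mL; compound at 10, 20 or 40 μM final for 24 h. Supernatant TNF-α measured by sandwich ELISA at 450 nm; at least three independent experiments.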

For data set [11], the system named is Mus musculus. Put plainly: Antiinflammatory activity against LPS-induced hippocampal neuroinflammatory Kunming mouse model assessed as reduction in GFAP level in hippocampus at 50 mg/kg, ip administered bid for 6 days by Western blot analysis. Type of data set: functional, organism-based. The following applies: time 6.0 day. (In western blotting, separated proteins are transferred to a membrane and probed.)

For data set [12], the target named is Prostaglandin G/H synthase 1 (Homo sapiens) (UniProt P23219). The data set is described as follows: Inhibition of human COX1 assessed as reduction in PGF2alpha formation using arachidonic acid as substrate incubated for 10 mins by ELISA.
The nature of data set [13]: Antioxidant activity assessed as DPPH radical scavenging activity incubated for 30 mins. The class given is functional. The gist of the method:
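Compound in ethanol at 2.5–40 μM final, mixed 1:1 with 700 μmol/L ethanolic DPPH; 30 min in the dark at room temperature, absorbance at 515 nm. Serotonin used as standard; EC50 from three independent experiments.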
For orientation: DPPH is a stable violet radical that fades when it is reduced.

A short description of data set [14]: Cmax in Sprague-Dawley rat at 50 mg/kg, ip up to 24 hrs by LC-MS analysis. Type of data set: ADME, organism-based. More on the design: route intraperitoneal, dose 50 mg/kg, time <=24. The settings on record: in vivo. The gist of the method: as §2
Data set [15] is described as follows: Inhibition of LPS-induced NO production in mouse BV-2 cells incubated for 24 hrs by Griess reagent based assay. The class given is functional, cell-based. The settings on record: BV-2, 24 h. In outline:
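BV2 cells at 5×10^5 cells/mL, LPS 1 μg/mL plus compound at 2.5–40 μM final for 24 h. Supernatant nitrite measured with Griess reagent for 15 min at room temperature in the dark, 540 nm, against a NaNO2 standard curve; IC50 from three repeats.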

Data set [16] relates to BV-2. The data set is described as follows: Cytotoxicity against mouse BV-2 cells assessed as reduction in cell viability after 24 hrs by MTT assay. Type of data set: cell-based. The following applies: BV-2, 24 h. In outline: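 C6 or BV2 cells seeded at 1–5×10^5 per well; after 12 h exposed to 0, 6.25, 12.5, 25, 50 or 100 μM (final, DMSO <0.4%) for 24 h. MTT added for 4 h, dissolved in DMSO, read at 570 nm. IC50 as mean of three independent experiments run in triplicate.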

Data set [17] has as its system C6. The data set is described as follows: Inhibition of LPS-induced NO production in rat C6 cells incubated for 24 hrs by Griess reagent based assay. The class given is functional, cell-based. The settings on record: C6, 24 h. The gist of the method:
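C6 cells at 5×10^5 cells/mL, LPS 10 μg/mL plus compound at 2.5–40 μM final for 24 h. Nitrite measured with Griess reagent at 540 nm against a NaNO2 standard; IC50 from three repeats.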

Turning to `Cc1ccc(C(=O)NCCc2c[nH]c3ccccc23)c(O)c1`, the result in the data set on C6 [1], in the data set on Mus musculus [3], with BV-2 [7] and in the data set with Mus musculus [11] was Active. Also, the Ratio IC50 in the data set listed under Homo sapiens was 3.95. The molecule also showed a half-life in data set [2] of 13.9 h. Further, the LD50 at 336 h in [4] was above 1000 mg/kg. The Activity entry in data set [5] and in data set [6] was “Non-Toxic” each time. Besides, the Tmax in data set [8] is 0.19 h. Further, the inhibition result (in [9]; in the data set with C6 [10]) was “Dose-dependent effect” in each case. Moreover, the IC50 in data set [12] was 16.4 µM; in data set [15], 4.94 µM; with BV-2 [16], above 100 µM; with C6 [17], 7.48 µM. In addition, the EC50 in data set [13] came to 25.2 µM. In addition, the peak concentration (Cmax) in data set [14] was 2100 ng/mL.

Regarding `O=C(NCCc1c[nH]c2ccc(O)cc12)c1ccccc1Nc1ccccc1`, the result in the data set with C6 [1], in the data set with Mus musculus [3], in the data set on BV-2 [7] and in the data set on Mus musculus [11] was Active. For the same molecule, the Ratio IC50 in the data set listed under Homo sapiens stood at 0.76. The molecule also gave a half-life in data set [2] of 2.72 h. Moreover, in data set [4], the LD50 at 336 h is above 1000 mg/kg. In addition, the Activity entry in data set [5] and in [6] was “Non-Toxic” each time. Further, the Tmax in data set [8] turned out to be 0.92 h. Besides, the inhibition entry (in [9]; in the data set on C6 [10]) was “Dose-dependent effect” throughout. Besides, the IC50 in data set [12] is 0.38 µM; in data set [15], 37.2 µM; in the data set on BV-2 [16], above 100 µM; in the data set with C6 [17] it was 6.73 µM. Further, the EC50 in data set [13] came to 3.82 µM. This molecule also showed a Cmax in [14] of 6080 ng/mL.

Source of the values: ChEMBL document CHEMBL4680229, “Design, synthesis and bioactivity study of N-salicyloyl tryptamine derivatives as multifunctional agents for the treatment of neuroinflammation” (Eur J Med Chem, 2020).
